Shown are actives, neighbours in structure and some others; about 2% of the full set was active somewhere.
EBNA-1 inh – blocks EBNA-1 binding to DNA; EBNA-1 DNA binding, fluorescence polarization; inhibition, % at 14.8 µM; 300,000 tested, 0.34% active; in the data active = inhibition above about 28%
ZTA counter – blocks Epstein-Barr virus ZTA, an EBNA-1 counter-screen | P03206 | ZTA-DNA binding, fluorescence polarization | inhibition, % at 11 µM | 320,000 tested, 0.15% active | AID 2234; in the data active = inhibition above about 33%
Target sequence (P03206 whole entry, looked up): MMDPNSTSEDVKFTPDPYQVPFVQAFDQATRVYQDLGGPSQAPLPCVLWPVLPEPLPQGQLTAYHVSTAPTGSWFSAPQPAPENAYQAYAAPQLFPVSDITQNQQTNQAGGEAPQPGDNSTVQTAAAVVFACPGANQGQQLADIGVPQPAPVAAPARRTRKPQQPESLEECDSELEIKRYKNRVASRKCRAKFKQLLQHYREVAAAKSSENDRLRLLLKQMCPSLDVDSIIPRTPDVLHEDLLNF
GPR7 antagonist – human neuropeptides B/W receptor 1 antagonism. AID 1861. 290,000 tested, 1.1% active. inhibition, % at 4.4 µM. GPR7-expressing cells, fluorescence antagonist assay. P48145; in the data active = inhibition above about 16%, passing the limit was not always enough;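 note: cells stimulated with the agonist NPW; 0% = agonist with vehicle and 100% = vehicle without agonist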
Target sequence (P48145 whole entry, looked up): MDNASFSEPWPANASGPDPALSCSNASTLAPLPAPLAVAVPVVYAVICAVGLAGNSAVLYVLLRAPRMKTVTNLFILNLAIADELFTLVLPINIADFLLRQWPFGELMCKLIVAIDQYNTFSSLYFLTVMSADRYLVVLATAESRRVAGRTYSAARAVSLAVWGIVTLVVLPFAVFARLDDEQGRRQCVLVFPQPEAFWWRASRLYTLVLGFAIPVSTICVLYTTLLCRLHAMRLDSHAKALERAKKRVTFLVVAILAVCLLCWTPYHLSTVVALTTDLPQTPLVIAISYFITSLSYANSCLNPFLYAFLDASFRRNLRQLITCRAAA
DNA FID counter – counter-screen for HCV NS3 helicase inhibitors: DNA intercalator displacement; DNA fluorescent intercalator displacement, fluorescence; inhibition, % at 7.9 µM; 290,000 tested, 0.17% active; AID 1845; in the data active = inhibition above about 37%;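 note: 0% = vehicle and 100% = reference compound; higher means more ethidium bromide displaced from hairpin DNA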
NS3 helicase inh – blocks Hepatitis C virus NS3 helicase unwinding. NS3 helicase DNA unwinding, Cy5 molecular beacon fluorescence. inhibition, % at 10.9 µM. 290,000 tested, 0.56% active. AID 1800;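 active = inhibition above the mean of all tested compounds plus 3 SD, set per campaign, cut at about 35% in these data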;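 note: 0% = DMSO wells and 100% = thioflavine S control wells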
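System: HCV NS3 helicase fragment; control set: DMSO and thioflavine S; technique: Cy5 fluorescence at 0 and 60 min, beacon hairpin quenching; reagent: beacon DNA duplex substrate plus ATP; replicates: singlicate; schedule: 1 h reaction at 25 °C, ATP-initiated; medium: MOPS buffer pH 6.5 with MgCl2, DTT, Tween20, BSA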
GPR7 antag conf – confirmation of human GPR7 antagonists. shares compounds with GPR7 antagonist. 2,400 tested, 52% active. GPR7-expressing cells, calcium fluorescence antagonist mode. inhibition, % at 4.4 µM; in the data active = inhibition above about 24%;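 note: stimulated with the GPR7 agonist NPW; 0% = agonist plus vehicle and 100% = vehicle alone without agonist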
MCHR1 antag – antagonizes human MCHR1, a GPR7 antagonist counter-screen; inhibition, % at 4.4 µM; 2,400 tested, 62% active; MCHR1-expressing cells, fluorescence antagonist assay; shares compounds with GPR7 antagonist; in the data active = inhibition above about 22%;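 note: 0% = vehicle with agonist and 100% = vehicle without agonist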
* marks the source's active call; other numbers are inactive results; x = no result given.

SMILES | EBNA-1 inh | ZTA counter | GPR7 antagonist | DNA FID counter | NS3 helicase inh | GPR7 antag conf | MCHR1 antag
CC(C)Cc1ccc(C(C)C(=O)Nc2ccc(O)cc2)cc1 (stereo unspecified) | -9 | -3 | 83* | -11 | -5 | 88* | 95*
CCN(CC)S(=O)(=O)c1cc(C(=O)OC(C)C(=O)NCc2ccco2)ccc1C (stereo unspecified) | x | -13 | x | x | x | x | x
O=C(CSc1nn(-c2ccccc2)c(=S)s1)Nn1cnnc1 | -10 | 12 | 4 | -3 | 4 | x | x
COc1ccccc1C(CNC(=O)c1cc(C)nc2ccccc12)N(C)C (stereo unspecified) | -3 | -11 | -2 | 3 | 0 | x | x
CCOC(=O)c1c(C)[nH]c(C)c1S(=O)(=O)N(C)CC(=O)Nc1cccc(C)n1 | -10 | 2 | -10 | -14 | 15 | x | x
CCc1nn(CC(=O)N2CCN(CC)CC2)c(=O)c2cc3sccc3n12 | -3 | 3 | 21* | 6 | 3 | -9 | -3
O=C(NCC1CCCO1)C1CCCN(S(=O)(=O)c2cccc(C(F)(F)F)c2)C1 (stereo unspecified) | -1 | 4 | 24* | -19 | 24 | -6 | 0
COc1ccc(-c2nsc(SCC(=O)Nc3ccc4c(c3)OCO4)n2)cc1 | 10 | 8 | 1 | 0 | 2 | x | x
Cc1cccc(C)c1NC(=O)C1(NC(=O)C2CCC(=O)N2)CCCCC1 (stereo unspecified) | 6 | -9 | 4 | 1 | -6 | x | x
CC(=O)c1cc(-c2ccccc2)n(CCC(=O)NC2CCC(C)CC2)c1C (stereo unspecified) | -4 | 6 | 23* | -10 | 18 | 5 | -5
COc1ccc(C(=O)NC2CC(C)(C)Cc3c2cnn3-c2ccccc2)cc1OC (stereo unspecified) | 7 | -9 | -2 | -50 | 2 | x | x
O=C(NCCc1ccccc1)c1cc(S(=O)(=O)N2CCCC2)ccc1F | -15 | 1 | 26* | -23 | 19 | 11 | -4
CN(Cc1cccc(Cl)c1Cl)CC(O)COc1ccccc1 (stereo unspecified) | -1 | 0 | 6 | 6 | -16 | x | x
COc1ccc(C(CNC(=O)CCNC(=O)c2ccc(Br)cc2)N2CCOCC2)cc1 (stereo unspecified) | 3 | 7 | x | x | x | x | x
O=C(O)CC1SC(=O)N(CC(=O)c2ccccc2)C1=O (stereo unspecified) | -3 | 7 | -11 | 0 | 2 | x | x
O=C(O)c1ccc(NC(=O)c2ccccc2NC(=O)c2ccccc2Cl)cc1 | -1 | -3 | 1 | -7 | 11 | x | x
Cc1ccc(S(=O)(=O)c2nc(S(C)(=O)=O)sc2N2CCCCC2C)cc1 (stereo unspecified) | -15 | -7 | 4 | -33 | -4 | x | x
CCCCN1C(=O)C(NC(C)=O)c2cc(Br)ccc21 (stereo unspecified) | 0 | 0 | 53* | -12 | 2 | 26* | 19
COc1ccc(C(=O)/C=C/N(C)C)cc1 | 13 | 4 | 27* | -7 | 1 | -3 | -5
COc1ccc(CN(C)C(=O)c2ccc(NS(=O)(=O)c3ccc(F)cc3)cc2)c(OC)c1 | -16 | -14 | 22* | -54 | 11 | 10 | 2
CC(C)Cn1c(N)c(C(=O)COC(=O)C2Cc3ccccc3CN2S(C)(=O)=O)c(=O)n(C)c1=O (stereo unspecified) | x | 11 | x | x | x | x | x
CC(NC(=O)C1CCN(C(=O)Nc2ccccc2)CC1)c1ccccc1Cl (stereo unspecified) | x | 6 | x | x | x | x | x
S=C(NCCN(C1CCCCC1)C1CCCC1)Nc1cccc(Cl)c1 | -1 | 10 | 55* | 15 | -64 | 60* | 69*
O=[N+]([O-])c1cccc(CNC2CCCCCC2)c1 | -1 | -4 | 6 | 3 | 6 | x | x
c1ccc2c3c([nH]c2c1)C1(CCCCC1)NCC3 | -11 | -6 | 11* | 0 | -8 | 2 | 18
SMILES | EBNA-1 inh | ZTA counter | GPR7 antagonist | DNA FID counter | NS3 helicase inh | GPR7 antag conf | MCHR1 antag
COCCNc1c2c(c(C#N)c3nc4ccccc4n13)CCCC2 | 7 | 19 | -17 | -27 | -3 | x | x
COc1ccc(S(=O)(=O)N(CC(=O)Nc2ccc(S(=O)(=O)N3CCOCC3)cc2)Cc2ccc(F)cc2)cc1 | 0 | -25 | 24* | 0 | -12 | 28* | 21
Cc1cc(=O)[nH]c(-c2ccc(Cl)cc2)n1 | 6 | -8 | 8 | 2 | 5 | x | x
CCC(c1nnnn1Cc1ccc(F)cc1)N1CCN(C2CCCCC2)CC1 (stereo unspecified) | -3 | -1 | 46* | 12 | -12 | 43* | 29*
CC(C)Cc1ccc(C(C)C(N)=Nc2ccc(O)cc2)cc1 (stereo unspecified) | -1 | -2 | x | x | x | x | x
Cc1ccc(CNC(=O)Cc2ccc(-n3cccc3)cc2)cc1 | 2 | -13 | -2 | -5 | 9 | x | x
COC(=O)Cc1ccc(NC(=S)N2CCN(C)CC2)cc1 | 11 | 6 | 34* | -3 | 12 | -6 | 13
O=C(/C=C/c1ccc(Cl)cc1)N1CCN(Cc2ccccc2)CC1 | 5 | -16 | 13 | -25 | -9 | x | x
OC(CNCc1ccc(F)cc1)(c1ccc(F)cc1)c1ccc(F)cc1 | 9 | 0 | 34* | 16 | -16 | 29* | 30*
CN(C)/C=C/C(=O)c1ccc(Oc2ccccc2)cc1 | 1 | -1 | -2 | -2 | 17 | x | x
COc1ccc(OC)c(NC(=O)c2csc(Cl)c2OC)c1 | -15 | -4 | 9 | -27 | 3 | x | x
Cc1ccccc1CS(=O)(=O)CCC(=O)NCc1ccc(F)cc1Cl | 6 | -4 | -15 | -24 | -10 | x | x
Cc1ccc2oc(-c3ccc(C)c(NC(=O)Cc4cccs4)c3)nc2c1 | -6 | -3 | -9 | 1 | 0 | x | x
CN(Cc1ccccn1)C(=O)CC1C(=O)NCCN1Cc1cccc(Oc2ccccc2)c1 (stereo unspecified) | 2 | -3 | 26* | -34 | 8 | -6 | 5
O=C1CCC(C(=O)N(Cc2ccco2)C2(C(=O)NC3CCCC3)CCCCC2)N1 (stereo unspecified) | 2 | 1 | 28* | -12 | 2 | 22 | 17
O=C(NCc1ccco1)/C(=C\c1ccc(F)cc1)NC(=O)c1ccco1 | -9 | 20 | 29* | -13 | 26 | 5 | 7
COc1ccc(-n2c(C)cc(/C=C3\C(=N)N4N=C(CC(=O)N5CCOCC5)SC4=NC3=O)c2C)cc1 | -9 | 14 | 32* | -53 | 29 | -2 | 15
O=C(COC(=O)c1c2c(nc3ccccc13)/C(=C\c1cccs1)CCC2)Nc1ccccc1 | 8 | 6 | -2 | 5 | 2 | x | x
O=c1[nH]c2ccccc2c(O)c1Cc1ccccc1 | -11 | -8 | 22* | -2 | 2 | 0 | -4
COc1ccc(OCc2nc(C#N)c(N3CCN(c4ccc(OC)cc4)CC3)o2)cc1 | x | x | 43* | -23 | 1 | 48* | 50*
O=C1c2cccc3cccc(c23)C(=O)N1Cc1ccccc1 | 6 | -2 | 3 | 10 | 6 | x | x
CCN(Cc1ccccc1)Cc1nnnn1Cc1ccccc1 | -17 | -12 | 26* | -24 | -9 | 18 | 16
CN(c1ccccc1)S(=O)(=O)c1ccc(Cl)c(C(=O)NCc2ccccc2CN2CCCC2)c1 | x | -2 | x | x | x | x | x
CCC(=O)N1c2ccc(S(=O)(=O)N3CCN(c4ccc([N+](=O)[O-])cc4)CC3)cc2CC1C (stereo unspecified) | -12 | -7 | 36* | -26 | 4 | 33* | 44*
CC(=O)c1c[nH]c(C(=O)Nc2ccc(N3CCCCCC3)cc2)c1 | x | 4 | x | x | x | x | x
CNC(=S)N1N=C(c2ccc(OC)cc2)CC1c1ccc(N(C)C)cc1 (stereo unspecified) | -7 | -16 | 22* | -18 | -16 | 9 | 33*
